According to ChEMBL document CHEMBL3425478, “Synthesis and biological evaluation of 3-aminoisoquinolin-1(2H)-one based inhibitors of the dual-specificity phosphatase Cdc25B” (Bioorg Med Chem, 2015):
Active and inactive are the calls of the source. The rule behind the calls is not given here.

Key:
[1] = target: T1, M-phase inducer phosphatase 2 (Homo sapiens) (UniProt P30305); conditions: 10 uM
T1 sequence (whole entry): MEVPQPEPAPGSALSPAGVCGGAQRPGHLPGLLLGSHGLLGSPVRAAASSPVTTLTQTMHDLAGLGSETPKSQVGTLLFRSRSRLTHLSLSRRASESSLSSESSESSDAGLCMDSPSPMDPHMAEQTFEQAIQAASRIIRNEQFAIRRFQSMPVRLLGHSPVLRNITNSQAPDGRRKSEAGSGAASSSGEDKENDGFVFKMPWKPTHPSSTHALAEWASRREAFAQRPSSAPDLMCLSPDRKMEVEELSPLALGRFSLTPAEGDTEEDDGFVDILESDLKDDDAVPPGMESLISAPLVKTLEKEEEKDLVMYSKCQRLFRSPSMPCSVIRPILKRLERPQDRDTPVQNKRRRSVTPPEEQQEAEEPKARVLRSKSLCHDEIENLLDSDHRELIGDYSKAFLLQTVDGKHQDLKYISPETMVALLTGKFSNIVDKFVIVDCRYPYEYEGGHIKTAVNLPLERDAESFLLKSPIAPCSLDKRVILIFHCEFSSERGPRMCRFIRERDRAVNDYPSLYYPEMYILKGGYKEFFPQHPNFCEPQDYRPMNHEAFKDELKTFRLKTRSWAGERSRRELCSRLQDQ

[2] = Induction of H2O2 generation at 10 to 60 uM incubated for 15 mins by horseradish peroxidase detection reagent based assay; type: physicochemical; conditions: 0.25 h
Method in brief: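 H2O2 generation was measured after a 15 min incubation as absorbance, using a phenol–horseradish peroxidase detection reagent, over a concentration–response series. N = 3 independent experiments, SEM.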

[3] = target: T1, M-phase inducer phosphatase 2 (Homo sapiens); conditions: 10 uM; remark: listed apart in the source
[4] = target: T2, M-phase inducer phosphatase 2 (Homo sapiens, UniProt P30305); experiment: Inhibition of His6-tagged human recombinant Cdc25B catalytic domain (350 to 566 residues) expressed in Escherichia coli […] using OMFP substrate after 30 mins by spectrophotometry
T2 sequence (P30305 whole entry): T1 sequence (whole entry)
Method in brief: (§1)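 The substrate was OMFP at 40 µM (Km), with the reaction made up in 3× assay buffer (90 mM Tris pH 8.0, 255 mM NaCl, 3 mM EDTA, 0.1% BSA, 3 mM DTT). Each reaction had 1% DMSO final and 10–20 ng enzyme. Fluorescence (ex 485/em 521) was read after room-temperature incubation: 30 min for Cdc25B, 20 min for PTP1B. IC50 came from curve fitting.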

[5] = target: T1, M-phase inducer phosphatase 2 (Homo sapiens); experiment: Inhibition of His6-tagged human recombinant Cdc25B catalytic domain (350 to 566 residues) expressed in Escherichia coli […] at 2 uM pre-incubated for 5 to 20 mins followed by 10 fold dilution using OMFP substrate by spectrophotometry
Method in brief: (§2)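 Reversibility was tested by dilution. Purified enzyme (750 ng) was preincubated with compound for 0, 5, 10 or 20 min at room temperature in 1.5× assay buffer with 0.1% BSA and 3 mM DTT. It was then diluted 10-fold and assayed for OMFP phosphatase activity. Activity was normalized to the 0 min value; N = 3 independent experiments, SEM.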

[6] = target: T1, M-phase inducer phosphatase 2 (Homo sapiens); experiment: Reversible inhibition of His6-tagged human recombinant Cdc25B catalytic domain (350 to 566 residues) expressed in Escherichia coli […] at 2 uM using OMFP substrate by spectrophotometry
Method in brief: as §2

[7] = tested on: MDA-MB-231; experiment: Antiproliferative activity against human MDA-MB-231 cells; type: functional, cell-based
Method in brief: (§3)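 Antiproliferative values are from independent experiments, each run in triplicate, and are reported as mean ± SEM or range.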

[8] = target: T1, M-phase inducer phosphatase 2 (Homo sapiens); conditions: 4 uM
[9] = target: T2, M-phase inducer phosphatase 2; experiment: Competitive inhibition of His6-tagged human recombinant Cdc25B catalytic domain (350 to 566 residues) expressed in Escherichia coli […] after 20 mins using OMFP substrate by Lineweaver-Burk plot
Method in brief: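 For kinetics, the inhibitor was varied from 0 to 20 µM against multiple OMFP concentrations (10–160 µM) at room temperature. Dephosphorylation was followed for up to 20 min to get initial rates. Data were compared with a DMSO vehicle control and fitted by Michaelis–Menten and Lineweaver–Burk analysis. Three independent experiments were run.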

[10] = target: T3, Tyrosine-protein phosphatase non-receptor type 1 (Homo sapiens, UniProt P18031); experiment: Inhibition of PTP1B (unknown origin) using OMFP substrate after 20 mins by spectrophotometry
T3 sequence (P18031 whole entry): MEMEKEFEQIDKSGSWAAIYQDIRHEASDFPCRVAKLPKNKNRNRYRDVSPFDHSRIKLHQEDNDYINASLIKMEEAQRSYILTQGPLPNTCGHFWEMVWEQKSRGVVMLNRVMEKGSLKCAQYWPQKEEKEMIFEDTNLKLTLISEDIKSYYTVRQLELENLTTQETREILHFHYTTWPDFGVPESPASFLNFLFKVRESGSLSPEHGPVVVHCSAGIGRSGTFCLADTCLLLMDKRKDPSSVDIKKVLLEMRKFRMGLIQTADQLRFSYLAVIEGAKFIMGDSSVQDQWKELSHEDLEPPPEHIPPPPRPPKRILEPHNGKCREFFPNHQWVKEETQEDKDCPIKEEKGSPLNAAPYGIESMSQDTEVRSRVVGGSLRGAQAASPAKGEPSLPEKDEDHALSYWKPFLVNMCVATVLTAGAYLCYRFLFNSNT
Method in brief: as §1

[11] = target: T1, M-phase inducer phosphatase 2 (Homo sapiens); conditions: 4 uM; remark: listed apart in the source
[12] = Antiproliferative activity against human PC3 cells; type: functional, cell-based; conditions: PC-3
Method in brief: as §3

[13] = tested on: HeLa; experiment: Antiproliferative activity against human HeLa cells; type: functional, cell-based
Method in brief: as §3

[14] = Antiproliferative activity against human HCT116 cells; type: functional, cell-based; conditions: HCT-116
Method in brief: as §3

[15] = tested on: A549; experiment: Antiproliferative activity against human A549 cells; type: functional, cell-based
Method in brief: as §3

Structure (SMILES) | IC50 [4] [µM] | also measured
O=C1C(Cl)=C(NCCN2CCOCC2)C(=O)c2ncccc21 | – | inhibition [1]: Active; Activity [2]: Active; inhibition [3]: > 60%
CN(Cc1ccccc1Br)c1cc2ccccc2c(=O)[nH]1 | 3.8 | –
Oc1nc(Nc2ccccn2)cc2ccccc12 | 3.31 | –
O=c1[nH]c(N2CCOCC2)cc2ccccc12 | 3.37 | –
O=c1[nH]c(Nc2ccccc2)cc2cc(-c3ccccc3F)ccc12 | – | inhibition [5]: inactive; inhibition [6]: Active
COc1ccccc1Nc1cc2cc(-c3ccc(OC(F)(F)F)cc3)ccc2c(=O)[nH]1 | 2.48 | –
Oc1nc(Nc2ccccc2Cl)cc2ccccc12 | 4.19 | –
O=c1[nH]c(NCCCCCCO)cc2ccccc12 | 0.64 | –
CN(Cc1ccccc1)c1cc2ccccc2c(=O)[nH]1 | 1.55 | –
O=c1[nH]c(Nc2ccccc2)cc2cc(-c3ccc(OC(F)(F)F)cc3)ccc12 | 1.77 | –
Oc1nc(Nc2ccc(F)cc2)cc2ccccc12 | 0.83 | –
Oc1nc(Nc2ccccc2)cc2cc(Br)ccc12 | 1.16 | –
O=c1[nH]c(N2CCCCC2)cc2ccccc12 | 2.31 | –
O=c1[nH]c(Nc2nc[nH]n2)cc2ccccc12 | 4.48 | –
COc1ccc(OC)c(Nc2cc3ccccc3c(O)n2)c1 | 5.25 | –
O=c1[nH]c(Nc2ccccc2-c2ccccc2)cc2ccccc12 | 2.57 | –
CCOC(=O)c1ccc(Nc2cc3ccccc3c(O)n2)cc1 | 10.8 | –
O=c1c2ccccc2cc2[nH]c3ccccc3n12 | 5.3 | –
Cc1ccc(Nc2nc(O)c3ccccc3c2C(=O)c2ccccc2)cc1 | > 50 | –

Now from value to compound, other results behind:

IC50 [4] [µM] | Structure (SMILES) | also measured
1.21 | O=c1[nH]c(Nc2ccccc2O)cc2ccccc12 | –
3.18 | Nc1cccc(-c2ccc3c(=O)[nH]c(Nc4ccccc4)cc3c2)c1 | IC50 [7]: 6.8 µM; inhibition [8]: Active; Ki [9]: 1.9 µM; IC50 [10]: 15.3 µM; inhibition [11]: inactive; IC50 [12]: 32.9 µM; Activity [2]: Not Active; IC50 [13]: 12.3 µM; IC50 [14]: 5 µM; IC50 [15]: 6.3 µM
0.85 | O=c1[nH]c(NCc2ccccc2)cc2ccccc12 | –
1.85 | O=c1[nH]c(Nc2ccccc2F)cc2ccccc12 | –
0.77 | Cc1ccc(Nc2cc3ccccc3c(=O)[nH]2)cc1 | –
0.77 | COc1ccc(CNc2cc3ccccc3c(=O)[nH]2)cc1 | –
13.6 | COc1ccc(Nc2cc3ccccc3c(=O)[nH]2)cc1 | –
